We go through 12 compounds from publication PMC9082783 (RSC Advances, 2018).

Structures are written as SMILES. “Also recorded” adds a separate entry of the source. Read-outs that look alike come from different tables or passages of the source.

One data set is described as follows: Hemolytic activity. It counts as cell-based. Conditions: bovine, erythrocyte (RBC) suspension, pH 7.4. An outline of the steps:
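Bovine blood collected in EDTA, diluted in 0.9% NaCl and centrifuged at 1000 × g for 10 min. Erythrocytes were resuspended in PBS pH 7.4. Test compound solution (10 mg/mL stock) was mixed with the RBC suspension and incubated 30 min at room temperature. PBS served as negative control, Triton X-100 as positive control. Triplicate runs; mean ± SEM; % hemolysis calculated by formula.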

Data set [1] addresses T1, Jack bean urease (Canavalia ensiformis, UniProt P07374). Kind of data set: In vitro urease inhibitory activity. In kind it is biochemical.
Data set [2] addresses T1, Jack bean urease. Kind of data set: Kinetic analysis of urease inhibition. In kind it is biochemical. Summed up:
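Jack bean urease (5 U/mL enzyme solution) in potassium phosphate buffer (10 mM K2HPO4, 1 mM EDTA, 10 mM LiCl, pH 8.2) at 37 °C. Ammonia read by indophenol method at 625 nm. Initial velocities taken from per-minute readings up to 10 min. Mode from Lineweaver–Burk plots; Ki from secondary plot with linear least-squares fit.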

T1 sequence (P07374 whole entry, looked up): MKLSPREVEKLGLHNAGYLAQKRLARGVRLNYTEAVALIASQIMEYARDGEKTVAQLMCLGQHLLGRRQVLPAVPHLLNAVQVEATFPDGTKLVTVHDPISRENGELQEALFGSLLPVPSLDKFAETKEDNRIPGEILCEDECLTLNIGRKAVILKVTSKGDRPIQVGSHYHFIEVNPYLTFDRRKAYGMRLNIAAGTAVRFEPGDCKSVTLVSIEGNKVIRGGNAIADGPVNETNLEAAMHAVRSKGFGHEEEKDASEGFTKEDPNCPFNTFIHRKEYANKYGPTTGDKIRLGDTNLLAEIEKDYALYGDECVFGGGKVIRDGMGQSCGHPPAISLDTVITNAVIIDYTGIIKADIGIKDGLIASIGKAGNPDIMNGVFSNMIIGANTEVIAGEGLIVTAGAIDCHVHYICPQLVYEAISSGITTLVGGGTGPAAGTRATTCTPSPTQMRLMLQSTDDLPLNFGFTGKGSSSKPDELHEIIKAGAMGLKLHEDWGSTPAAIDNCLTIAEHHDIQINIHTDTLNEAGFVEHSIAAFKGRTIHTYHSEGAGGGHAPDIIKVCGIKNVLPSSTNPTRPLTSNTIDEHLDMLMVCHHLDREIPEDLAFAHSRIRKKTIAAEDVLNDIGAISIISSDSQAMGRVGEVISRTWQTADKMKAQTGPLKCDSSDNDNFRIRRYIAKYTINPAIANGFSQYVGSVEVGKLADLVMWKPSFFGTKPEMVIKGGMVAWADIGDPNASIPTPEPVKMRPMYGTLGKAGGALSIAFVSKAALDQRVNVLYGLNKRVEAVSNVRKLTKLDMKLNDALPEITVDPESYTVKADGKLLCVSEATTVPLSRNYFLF

On to `Cc1ccc(NC(=O)CCCSc2nnc(CCCc3c[nH]c4ccccc34)o2)cc1` [Compound 8f], for which, in the data set “Hemolytic activity”, the hemolysis at 30 min was found to be 3.51 ± 0.04%. Moreover, 102 ± 29.9 nM corresponded to half-maximal inhibition at Jack bean urease [1] (IC50).

With `Cc1ccccc1NC(=O)CCCSc1nnc(CCCc2c[nH]c3ccccc23)o1` [Compound 8d], in the data set “Hemolytic activity”, the hemolysis at 30 min came to 5.18 ± 0.03%. Moreover, it took 71.7 ± 15.2 nM to reach half-maximal inhibition against Jack bean urease [1] (IC50).

With `CCc1ccccc1NC(=O)CCCSc1nnc(CCCc2c[nH]c3ccccc23)o1` [Compound 8b], in “Hemolytic activity”, the hemolysis at 30 min worked out at 2.41 ± 0.03%. At Jack bean urease [1], inhibition was half-maximal at 54.2 ± 21.1 nM (IC50).

Regarding `CCc1cccc(C)c1NC(=O)CCCSc1nnc(CCCc2c[nH]c3ccccc23)o1` [Compound 8j], the hemolysis at 30 min in the data set “Hemolytic activity” turned out to be 9.63 ± 0.05%. Besides, the IC50 – broadly, the concentration that inhibits the measured activity by half – on Jack bean urease [1] came to 37.5 ± 5.8 nM.

For `CCOc1ccc(NC(=O)CCCSc2nnc(CCCc3c[nH]c4ccccc34)o2)cc1` [Compound 8a], in the data set “Hemolytic activity”, the hemolysis at 30 min is 3.16 ± 0.05%. Also, on Jack bean urease [1], the IC50 stood at 52.3 ± 4.4 nM.

In the data set “Hemolytic activity”, `CC(C)(C)CC(C)(C)c1ccc(OCCO)cc1` [Triton X, reference compound] yielded a hemolysis at 30 min of 89.11 ± 0.01%.

On to `CCc1ccc(NC(=O)CCCSc2nnc(CCCc3c[nH]c4ccccc34)o2)cc1` [Compound 8c], for which the inhibition constant Ki – broadly, the dissociation constant of the complex between target and ligand, obtained from inhibition or displacement – on Jack bean urease [2] turned out to be 3 nM. Moreover, the “Vmax (ΔA/Min)” value at Jack bean urease [2] (8c concentration 0.017 μM) is reported as 6.119 × 10^−5 ΔA/Min; on Jack bean urease [2] (8c concentration 0.034 μM) it was 4.599 × 10^−5 ΔA/Min. The Inhibition type entry on Jack bean urease [2] (Lineweaver-Burk plot) is listed as “non-competitively; also recorded: Non-competitive”. For the same compound, the hemolysis at 30 min in “Hemolytic activity” amounted to 0.62 ± 0.02%. Further, the IC50 against Jack bean urease [1] amounted to 17.5 ± 6.5 nM.

Compound `Cc1cc(C)cc(NC(=O)CCCSc2nnc(CCCc3c[nH]c4ccccc34)o2)c1` [Compound 8i] had a hemolysis at 30 min in the data set “Hemolytic activity” of 7.32 ± 0.03%. Moreover, the IC50 on Jack bean urease [1] turned out to be 124 ± 31.8 nM.

In the data set “Hemolytic activity”, `Cc1cccc(NC(=O)CCCSc2nnc(CCCc3c[nH]c4ccccc34)o2)c1` [Compound 8e] yielded a hemolysis at 30 min of 5.92 ± 0.02%. On Jack bean urease [1], this compound registered an IC50 of 32.3 ± 11.9 nM.

In the case of `NC(N)=S` [Thiourea, reference compound], the IC50 at Jack bean urease [1] (read-out: Urease activity IC50 ± SEM, Jack bean urease 5 U/mL, 100 mM urea, pH 8.2, 30 min at 37 °C, triplicate) was determined as 4750 ± 54.6 nM.

`Cc1cccc(C)c1NC(=O)CCCSc1nnc(CCCc2c[nH]c3ccccc23)o1` [Compound 8h]: the hemolysis at 30 min in “Hemolytic activity” worked out at 2.63 ± 0.02%. For the same compound, the IC50 on Jack bean urease [1] came to 25.1 ± 8.3 nM.

For `Cc1ccc(NC(=O)CCCSc2nnc(CCCc3c[nH]c4ccccc34)o2)c(C)c1` [Compound 8g, N-(2,4-dimethylphenyl)-4-({5-[3-(1H-indol-3-yl)propyl]-1,3,4-oxadiazol-2-yl}sulfanyl)butanamide], the hemolysis at 30 min in the data set “Hemolytic activity” amounted to 1.41 ± 0.01%. 200 ± 12.2 nM corresponded to half-maximal inhibition at Jack bean urease [1] (IC50).
